According to ChEMBL document CHEMBL2406927, “Inhibitory effect of resveratrol dimerized derivatives on nitric oxide production in lipopolysaccharide-induced RAW 264.7 cells” (Bioorg Med Chem Lett, 2013):
pIC50: −log10 of the molar value. The source made the active and inactive calls. No cut-off for these calls is given here.

Tests used:
[1] = test system: RAW264.7; test: Antiinflammatory activity in mouse RAW264.7 cells assessed as inhibition of LPS-induced NO production treated 2 hrs before LPS challenge measured after 24 hrs; type: functional, cell-based; conditions: for pIC50: Mus musculus, RAW264.7, read-out: IC50; for IC50: raw264.7
In short: (§1)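 Cells were pretreated with compound for 2 h before LPS (1 μg/mL), then incubated 24 h. NO production was determined by nitrite/nitrate assay and expressed as a percentage of LPS-stimulated cells (means, SEM). IC50 is the concentration giving 50% inhibition of NO production. Data come from at least three independent experiments, each run in duplicate.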

[2] = test system: RAW264.7; test: Antiinflammatory activity in mouse RAW264.7 cells assessed as LPS-induced NO production at 10 uM treated 2 hrs before LPS challenge measured after 24 hrs
[3] = target: JNK1/JNK2 (Mus musculus) (UniProt Q91Y86+Q9WTU6); test: Inhibition of LPS-induced JNK1/2 phosphorylation in mouse RAW264.7 cells after 45 mins by Western blot analysis; type: cell-based
Sequence of JNK1/JNK2 (Mus musculus) (Q91Y86 whole entry, looked up): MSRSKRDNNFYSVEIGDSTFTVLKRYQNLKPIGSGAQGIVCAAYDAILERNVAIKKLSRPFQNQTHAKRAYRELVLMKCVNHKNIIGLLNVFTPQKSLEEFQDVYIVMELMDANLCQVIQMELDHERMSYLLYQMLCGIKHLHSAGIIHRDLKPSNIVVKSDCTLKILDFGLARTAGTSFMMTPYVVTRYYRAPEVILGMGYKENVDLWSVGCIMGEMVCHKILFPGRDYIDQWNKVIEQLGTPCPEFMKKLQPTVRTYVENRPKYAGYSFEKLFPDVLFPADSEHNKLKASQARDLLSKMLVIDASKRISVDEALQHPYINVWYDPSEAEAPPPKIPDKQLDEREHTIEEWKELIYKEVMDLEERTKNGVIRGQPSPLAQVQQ
Sequence of JNK1/JNK2 (Mus musculus) (Q9WTU6 whole entry, looked up): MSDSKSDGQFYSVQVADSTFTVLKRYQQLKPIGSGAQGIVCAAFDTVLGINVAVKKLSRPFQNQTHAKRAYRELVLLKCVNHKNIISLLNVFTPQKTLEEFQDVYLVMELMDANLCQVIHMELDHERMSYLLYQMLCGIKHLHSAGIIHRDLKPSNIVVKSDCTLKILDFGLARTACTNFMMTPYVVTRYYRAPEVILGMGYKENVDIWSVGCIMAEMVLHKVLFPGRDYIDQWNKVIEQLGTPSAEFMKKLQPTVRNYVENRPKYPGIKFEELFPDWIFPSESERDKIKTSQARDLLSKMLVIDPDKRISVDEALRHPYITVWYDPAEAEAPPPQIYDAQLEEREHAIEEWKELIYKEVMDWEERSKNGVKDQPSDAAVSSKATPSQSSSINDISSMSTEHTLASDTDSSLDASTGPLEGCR
In short: (§2)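 Phosphorylation of p38, JNK1/2 and ERK1/2 was detected by Western blot 45 min after LPS stimulation of RAW 264.7 cells. Each phospho-band was quantified against its total kinase as loading control. Data come from at least three independent experiments, each run in duplicate.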

[4] = test system: RAW264.7; test: Antiinflammatory activity in mouse RAW264.7 cells assessed as inhibition of LPS-induced NO production at 20 uM treated 2 hrs before LPS challenge measured after 24 hrs; type: functional, cell-based; in short: as §1
[5] = test system: RAW264.7; test: Antiinflammatory activity in mouse RAW264.7 cells assessed as inhibition of LPS-induced iNOS expression at 20 uM after 24 hrs by Western blot analysis; type: functional, cell-based
In short: (§3)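 Western blot quantitation of iNOS protein, with β-actin as loading control. RAW 264.7 cells were given a 2 h compound pretreatment (5–20 μM), then 1 μg/mL LPS for 24 h. Data come from at least three independent experiments, each performed in duplicate.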

[6] = test system: RAW264.7; test: Cytotoxicity against mouse RAW264.7 cells up to 20 uM; type: cell-based
[7] = test system: RAW264.7; test: Antiinflammatory activity in mouse RAW264.7 cells assessed as inhibition of LPS-induced iNOS protein expression incubated for 2 hrs prior to LPS challenge measured after 24 hrs by Western blot analysis; type: functional, cell-based; in short: as §3
[8] = test system: RAW264.7; test: Antiinflammatory activity in mouse RAW264.7 cells assessed as inhibition of LPS-induced IL-1beta release incubated for 2 hrs prior to LPS challenge measured after 24 hrs by ELISA; type: functional, cell-based
In short: (§4)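 RAW 264.7 cells were preincubated 2 h with compound (5–20 μM), then stimulated with LPS (1 μg/mL) for 24 h. IL-1β release was measured by ELISA and compared with LPS-stimulated and unstimulated cells. Data come from at least three independent experiments, each run in duplicate.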

[9] = test system: RAW264.7; test: Antiinflammatory activity in mouse RAW264.7 cells assessed as inhibition of IL-1beta release at 20 uM after 24 hrs by ELISA; type: functional, cell-based; in short: as §4
[10] = target: MAP kinase p38 (Mus musculus) (UniProt P47811+O08911+Q9WUI1+Q9Z1B7); test: Inhibition of LPS-induced p38 MAPK phosphorylation in mouse RAW264.7 cells after 45 mins by Western blot analysis; type: cell-based; in short: as §2
[11] = test system: RAW264.7; test: Antiinflammatory activity in mouse RAW264.7 cells assessed as inhibition of LPS-induced NO production at 10 uM treated 2 hrs before LPS challenge measured after 24 hrs; type: functional; in short: as §1
[12] = test system: RAW264.7; test: Antiinflammatory activity in mouse RAW264.7 cells assessed as inhibition of LPS-induced iNOS expression at 10 uM after 24 hrs by Western blot analysis; type: functional, cell-based; in short: as §3
[13] = test system: RAW264.7; test: Antiinflammatory activity in mouse RAW264.7 cells assessed as inhibition of IL-1beta release at 10 uM after 24 hrs by ELISA; type: functional, cell-based; in short: as §4

Compound | pIC50 [1] | NO production % at 10 µM [2] | also measured
COc1ccc([C@@H]2c3c(OC)cc(OC)cc3C(C(O)c3ccccc3)[C@H]2c2cc(OC)cc(OC)c2)cc1 (stereo not given in full) | < 3.70 | 75.4% | 
COc1ccc(CSC2c3cc(OC)cc(OC)c3[C@@H](c3ccccc3)[C@@H]2c2cc(OC)cc(OC)c2)cc1 (stereo not given in full) | < 3.70 | 72.4% | 
Oc1ccc([C@@H]2c3c(O)cc(O)cc3[C@H]3[C@H](c4ccc(O)cc4)c4c(O)cc(O)cc4[C@@H]23)cc1 (relative stereo) [PALLIDOL] | < 3.70 | 89.3% | 
COc1ccc([C@@H]2c3c(OC)cc(OC)cc3/C(=C/c3ccccc3)[C@H]2c2cc(OC)cc(OC)c2)cc1 | < 3.70 | 88.2% | 
COc1ccc(/C=C2/c3cc(OC)cc(OC)c3[C@@H](c3ccc(OC)cc3)[C@@H]2c2cc(OC)cc(OC)c2)cc1 | 5.20 | 56.1% | 
COc1ccc([C@@H]2c3c(OC)cc(OC)cc3C(C(O)c3ccc(C)cc3)[C@H]2c2cc(OC)cc(OC)c2)cc1 (stereo not given in full) | 4.58 | 63.5% | 
COc1cc(OC)cc([C@@H]2C(=O)c3cc(OC)cc(OC)c3[C@H]2c2ccccc2)c1 | 4.57 | 66% | 
COc1ccc(C(O)C2c3cc(OC)cc(OC)c3[C@@H](c3ccc(OC)cc3)[C@@H]2c2cc(OC)cc(OC)c2)cc1 (stereo not given in full) | < 3.70 | 77% | 
COc1cc(OC)cc([C@@H]2/C(=C\c3ccccc3)c3cc(OC)cc(OC)c3[C@H]2c2ccccc2)c1 | < 3.70 | 108% | 
COc1cc(OC)cc([C@@H]2C(SCc3ccccc3)c3cc(OC)cc(OC)c3[C@H]2c2ccccc2)c1 (stereo not given in full) | < 3.70 | 75.9% | 
COc1ccc([C@@H]2c3c(OC)cc(OC)cc3C(SCc3ccc(C)cc3)[C@H]2c2cc(OC)cc(OC)c2)cc1 (stereo not given in full) | < 3.70 | 86.3% | 
COc1ccc(CSC2c3cc(OC)cc(OC)c3[C@@H](c3ccc(OC)cc3)[C@@H]2c2cc(OC)cc(OC)c2)cc1 (stereo not given in full) | 4.90 | 70.5% | 
COc1ccc([C@@H]2c3c(OC)cc(OC)cc3/C(=C/c3ccc(Cl)cc3)[C@H]2c2cc(OC)cc(OC)c2)cc1 | < 3.70 | 90.7% | 
COc1cc(OC)cc([C@@H]2C(O)c3cc(OC)cc(OC)c3[C@H]2c2ccc(F)cc2)c1 (stereo not given in full) |  | 54% | IC50 [1]: Not Active
COc1cc(OC)cc([C@@H]2C(C(O)c3ccccc3)c3cc(OC)cc(OC)c3[C@H]2c2ccccc2)c1 (stereo not given in full) | 4.67 | 59.5% | 
COc1ccc([C@@H]2c3c(OC)cc(OC)cc3[C@H]3[C@H](c4ccc(OC)cc4)c4c(OC)cc(OC)cc4[C@@H]23)cc1 | < 3.70 | 80.2% | 
COc1cc(OC)cc([C@@H]2C(O)c3cc(OC)cc(OC)c3[C@H]2c2ccccc2)c1 (stereo not given in full) | 5.47 | 49.5% | inhibition [3]: Dose-dependent effect; inhibition [4]: Active; inhibition [1]: Dose-dependent effect; inhibition [5]: Active; Activity [6]: Non-toxic; inhibition [7]: Dose-dependent effect; inhibition [8]: Dose-dependent effect; inhibition [9]: Active; inhibition [10]: Dose-dependent effect

Compound | pIC50 [1] | NO production % at 10 µM [2] | also measured
COc1ccc([C@@H]2c3c(OC)cc(OC)cc3C(=O)[C@H]2c2cc(OC)cc(OC)c2)cc1 | < 3.70 | 60.9% | 
COc1ccc([C@@H]2c3c(OC)cc(OC)cc3/C(=C/c3ccc(F)cc3)[C@H]2c2cc(OC)cc(OC)c2)cc1 | < 3.70 | 95.9% | 
COc1ccc([C@@H]2c3c(OC)cc(OC)cc3/C(=C/c3ccc(C)cc3)[C@H]2c2cc(OC)cc(OC)c2)cc1 | < 3.70 | 99.2% | 
O=C1c2cc(O)cc(O)c2[C@@H](c2ccc(O)cc2)[C@@H]1c1cc(O)cc(O)c1 [ISOPAUCIFLORAL F] | < 3.70 | 97.1% | 
Oc1c2ccccc2c2c3c(cccc13)N=N2 |  |  | inhibition [11]: Active; inhibition [12]: Active; inhibition [13]: Active
Oc1ccc(/C=C2/c3cc(O)cc(O)c3[C@@H](c3ccc(O)cc3)[C@@H]2c2cc(O)cc(O)c2)cc1 |  | 70% | IC50 [1]: Not Active
COc1cc(OC)cc([C@@H]2C(=O)c3cc(OC)cc(OC)c3[C@H]2c2ccc(F)cc2)c1 | 4.35 | 57.4% | 
COc1cccc(-c2cc(=O)c3ccccc3o2)c1N |  |  | inhibition [11]: inactive; inhibition [12]: inactive; inhibition [13]: inactive
COc1ccc([C@@H]2c3c(OC)cc(OC)cc3C(SCc3ccccc3)[C@H]2c2cc(OC)cc(OC)c2)cc1 (stereo not given in full) | < 3.70 | 78.1% | 
COc1ccc([C@@H]2c3c(OC)cc(OC)cc3C(SCc3ccc(F)cc3)[C@H]2c2cc(OC)cc(OC)c2)cc1 (stereo not given in full) | < 3.70 | 92.5% | 
COc1ccc([C@@H]2c3c(OC)cc(OC)cc3C(SCc3ccc(Cl)cc3)[C@H]2c2cc(OC)cc(OC)c2)cc1 (stereo not given in full) | < 3.70 | 79.8% | 
COc1ccc([C@@H]2c3c(OC)cc(OC)cc3C(O)[C@H]2c2cc(OC)cc(OC)c2)cc1 (stereo not given in full) | 5.10 | 58.3% | 
COc1ccc([C@@H]2c3c(OC)cc(OC)cc3C(C(O)c3ccc(F)cc3)[C@H]2c2cc(OC)cc(OC)c2)cc1 (stereo not given in full) | < 3.70 | 81.4% | 
COc1ccc(/C=C2/c3cc(OC)cc(OC)c3[C@@H](c3ccccc3)[C@@H]2c2cc(OC)cc(OC)c2)cc1 | < 3.70 | 84.3% | 
COc1ccc(C(O)C2c3cc(OC)cc(OC)c3[C@@H](c3ccccc3)[C@@H]2c2cc(OC)cc(OC)c2)cc1 (stereo not given in full) | 4.78 | 67.8% | 
COc1ccc([C@@H]2c3c(OC)cc(OC)cc3C(C(O)c3ccc(Cl)cc3)[C@H]2c2cc(OC)cc(OC)c2)cc1 (stereo not given in full) | < 3.70 | 77.5% | 
C[S+]([O-])c1ccc(-c2nc(-c3ccc(F)cc3)c(-c3ccncc3)[nH]2)cc1 (stereo not given) |  |  | inhibition [11]: Active; inhibition [12]: Active; inhibition [13]: Active
